NRP1-CendR mod – modulators of CendR peptide binding to NRP-1, primary screen, biochemical, fluorescence polarization, uHTS; Neuropilin-1 (Homo sapiens), O14786; FAM-RPARPAR peptide binding to NRP-1; AID 602438, 2012; actives 0.85% (n = 360,000); inhibition, % at 25 µM;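 active = inhibition or corrected inhibition above about 18%, plus a signal ratio from 0.5 to 1.5, limit read from the data, passing the limit was not always enough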
Target sequence (O14786 whole entry, looked up): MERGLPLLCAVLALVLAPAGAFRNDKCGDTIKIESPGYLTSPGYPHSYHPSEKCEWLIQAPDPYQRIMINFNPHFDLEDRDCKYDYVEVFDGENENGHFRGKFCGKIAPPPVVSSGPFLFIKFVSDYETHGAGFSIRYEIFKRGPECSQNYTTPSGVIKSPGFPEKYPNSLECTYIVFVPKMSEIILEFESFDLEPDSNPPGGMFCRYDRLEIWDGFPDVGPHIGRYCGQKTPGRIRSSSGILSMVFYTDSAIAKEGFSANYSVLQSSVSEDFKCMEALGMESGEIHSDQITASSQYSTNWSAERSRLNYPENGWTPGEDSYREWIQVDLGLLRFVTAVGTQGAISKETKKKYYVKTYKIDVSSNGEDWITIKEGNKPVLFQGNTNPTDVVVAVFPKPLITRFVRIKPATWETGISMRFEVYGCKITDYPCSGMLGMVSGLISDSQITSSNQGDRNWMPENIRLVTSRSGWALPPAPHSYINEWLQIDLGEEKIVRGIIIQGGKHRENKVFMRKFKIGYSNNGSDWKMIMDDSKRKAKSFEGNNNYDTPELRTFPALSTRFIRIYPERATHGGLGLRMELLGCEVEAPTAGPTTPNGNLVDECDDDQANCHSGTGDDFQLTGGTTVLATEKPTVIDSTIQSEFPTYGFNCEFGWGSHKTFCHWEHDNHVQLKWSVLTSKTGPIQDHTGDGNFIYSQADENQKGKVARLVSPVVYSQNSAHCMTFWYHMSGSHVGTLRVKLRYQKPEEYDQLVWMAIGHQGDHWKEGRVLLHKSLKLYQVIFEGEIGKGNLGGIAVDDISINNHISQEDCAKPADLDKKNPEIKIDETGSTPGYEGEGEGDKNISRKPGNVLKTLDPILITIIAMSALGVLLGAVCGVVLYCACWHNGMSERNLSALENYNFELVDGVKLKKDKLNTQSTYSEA
HCV core dimer – inhibitors of HCV core protein dimerization, primary screen, biochemical, TR-FRET, high-throughput; TR-FRET GST/Flag-core106 dimerization, 1536-well; inhibition, % at 5 µM; actives 0.33% (n = 300,000); AID 1899, 2009;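 active = inhibition above the mean of all tested compounds plus 3 SD, set per screening campaign, cut at about 45% in these data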
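System – GST-tagged and Flag-tagged HCV core protein residues 1-106 · Repeats – one well for each compound · Technique – TR-FRET 671 and 617 nm emission · Doses – one concentration, 5 µM, in 0.5% DMSO · Times – 4 h, 22.5 °C incubation · Also added – Eu donor and XL665 acceptor anti-tag antibodies · Measure – percent inhibition of core106 dimerization signal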
MEX-5 binding – MEX-5 zinc finger RNA-binding disruptors – biochemical, C. elegans, fluorescence polarization, MLPCN library, primary screen. MEX-5/FITC-TCR2 RNA binding; active compounds read low. activity score (negative = inhibition of binding), % at 10 µM. actives 0.38% (n = 300,000). AID 1832, 2009;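 active = inhibition past about -25% in most replicates, and total fluorescence under double the plate's negative control median, limit read from the data; inconclusive = replicates evenly split on the limit, or fluorescence at least double controls; inactive = too little inhibition in most replicates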;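 note: 0% = DMSO and -100% = 5 µM competing unlabeled TCR2 RNA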
FID counter – compounds displacing fluorescent DNA intercalator, primary screen, artefact control for HCV NS3 helicase inhibitor project, biochemical, FID fluorescence; DNA fluorescent intercalator displacement; actives 0.17% (n = 290,000); inhibition, % at 7.9 µM; in the data active = inhibition above about 37%;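 note: 0% = vehicle and 100% = reference compound; higher means more ethidium bromide displaced from hairpin DNA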
An asterisk follows results filed as active; u = inconclusive; x = not tested or not shown; ! = not confirmed by another sample. An excerpt weighted towards active compounds, which were near 1.5% of everything screened.

SMILES | NRP1-CendR mod | HCV core dimer | MEX-5 binding | FID counter
O=C(O)C1CCN(C(=O)c2ccc(Cl)cc2)CC1 | 25.4* | -2.7 | 2.1 | -1.1
COc1ccc(Nc2nc(-c3cccs3)nc3ccccc23)c(OC)c1 | -7.4 | 4.0 | 1.7 | 5.1
COC(=O)c1cn(-c2ccccc2)c(C)c1C(=O)OC | 22.3* | 5.0 | 1.4 | -4.6
C/C(=N\Nc1ccc(Cl)c(C(=O)O)c1)c1ccc[nH]1 | -19.4 | -14.8 | -38.2* | -8.6
c1ccc(Cn2c(-c3ccccc3)nc3nc4ccccc4nc32)cc1 | -3.6 | 7.1 | -1.7 | -2.8
COc1ccc(C2=C(CN(C)C)C(c3ccccc3)c3ccccc3O2)cc1 (stereo unspecified) | 10.6 | -14.8 | -1.3 | 46.0*!
O=C(c1cccc(NS(=O)(=O)c2cccc(F)c2)c1)N1CCCC1 | 26.6* | x | -1.4 | -17.8
CCOC(=O)C1Nc2ccc(Br)cc2C2C=CCC12 (stereo unspecified) | -6.5 | 50.2* | -4.5 | 0.3
CS(=O)(=O)c1cnc(-c2ccccc2)nc1Oc1ccc(Cl)cc1 | 23.0* | 0.1 | -0.7 | -2.9
CCc1nc2ccc(C(=O)NCCNC(C)=O)cn2c1N(C)CCCc1ccccc1 | -9.0 | x | x | x
O=C(NN=C1CCCC1)c1sc2ccccc2c1Cl | -2.8 | 3.0 | -3.1 | -5.7
CC(C)(C)NC(=O)CN1C(=O)c2cccc3cccc1c23 | 9.1 | x | x | x
O=C1CSC(=S)N1/N=C/c1ccc2c(c1)OCCO2 | -20.7 | 2.4 | -2.7 | -4.5
c1ccc(Cn2c(Cn3c(-c4cnccn4)nc4ccccc43)nc3ccccc32)cc1 | -8.4 | x | x | x
Cc1cccn2c(=O)c3cc(C#N)c(=NC(=O)c4cccs4)n(CCCOC(C)C)c3nc12 | -33.8 | 25.3 | -44.6* | -18.7
CN(Cc1ccccc1)C(=O)c1nc[nH]c1C(=O)N1CCN(C(=O)OC(C)(C)C)CC1 | 37.1* | x | x | x
S=C(NCCCNC(=S)Nc1ccccc1)Nc1ccccc1 | 47.5* | 1.1 | -0.7 | -16.8
CCCCNC(=S)Nc1ccc2nc(N3CCN(CC)CC3)cc(C)c2c1 | -4.1 | 0.3 | 1.3 | 21.8
CS(=O)(=O)Nc1ccc(C(=O)Nc2ccccc2Cl)cc1 | 7.1 | -1.2 | -0.9 | 1.7
Cc1ccc2nc3sc(C(=O)N4CCCc5ccccc54)c(N)c3cc2c1 | -130.0 | -14.9 | -34.8* | -5.4
Cc1cccc(/C=C2\Sc3ccc(C(=O)NCC4CCCO4)cc3N(C)C2=O)c1 (stereo unspecified) | -5.8 | -20.0 | 1.4 | -41.1
N#Cc1cc(C(=O)c2cc(F)ccc2O)cn(-c2nccs2)c1=O | 135.0 | 48.0* | u | -4.9
CCC1CCCCN1CCCNC(=O)Cn1nc(C)n2nc(-c3ccccc3)cc2c1=O (stereo unspecified) | 7.6 | 6.2 | -0.5 | 7.6
COCCN(C(=O)CNC(=O)c1cccs1)C(C(=O)NC1CCCC1)c1cccs1 (stereo unspecified) | 19.4* | -5.4 | 2.2 | -16.6
Cc1[nH]c2ccccc2c(=O)c1CN1CCCCCC1 | -1.4 | -18.1 | 1.3 | -8.2
SMILES | NRP1-CendR mod | HCV core dimer | MEX-5 binding | FID counter
COc1cc(O)c(C(CC(=O)N2CCOCC2)c2ccc(N(C)C)cc2)c(OC)c1 (stereo unspecified) | 24.1* | -10.3 | 0.4 | x
Cc1noc(C)c1CCC(=O)Nc1cc(C(=O)O)ccc1Cl | -10.7 | x | x | x
Cc1cc(NC(=O)CSc2nc(=O)n3cc(Cl)ccc3n2)no1 | -30.6 | -3.7 | -11.2 | x
CCOC(=O)/C=C/c1ccc2c(c1)S(=O)(=O)N(c1cccc(OC)c1)[C@H]2CC(=O)OCC | 28.5* | 4.5 | -2.8 | x
O=C1C(c2ccccc2)=[N+]([O-])c2ccccc21 | 30.4* | -113.4 | 2.8 | x
CCc1c(C)nc(SCC(=O)NNC(=O)c2ccco2)[nH]c1=O | 0.7 | -1.7 | -37.0* | -3.3
CCC1=Nc2cc(C(=O)NCc3ccco3)ccc2Sc2ccc(Cl)cc21 | -16.9 | 58.5* | 0.6 | -31.7
Cc1ccc(-c2ccc3c(c2)O[C@H](CN(C)Cc2cncnc2)[C@@H](C)CN([C@H](C)CO)S3(=O)=O)cc1 | 18.2 | x | x | x
CCCCCCN1CCN(C2CN(C3CCCCC3)S(=O)(=O)C2)CC1 (stereo unspecified) | 6.4 | x | x | x
COC(=O)c1ccc(C)c(NC(=O)COC(=O)C2CC3CCCC(C2)C3=O)c1 (stereo unspecified) | 5.2 | -3.5 | 0.0 | x
COc1ccc(OCCOC(=O)c2ccc(F)c(S(=O)(=O)N3CCOCC3)c2)cc1 | 11.1 | x | x | x
COc1ccc(CN2C(=O)C(CC(=O)NCCc3ccccn3)CC(C(=O)N(C)C)=C2C)cc1 (stereo unspecified) | 14.8 | x | x | x
CCOC(=O)C1(C)CCCN(C(=O)Cc2ccc3ccccc3c2)C1 (stereo unspecified) | 9.0 | x | x | x
COc1ccccc1C(=O)N/C(=C\c1cn(S(=O)(=O)N(C)C)c2ccccc12)C(=O)NCCCN1CCOCC1 | 44.0* | -2.7 | -1.5 | 33.2
CCc1ccc(OCC(=O)N/N=C/c2cc([N+](=O)[O-])ccc2N2CCCCCC2)cc1 | -4.5 | 26.2 | 1.0 | -5.2
CCc1nc2ccc(C(=O)NCCCn3ccnc3)cn2c1N(C)Cc1ccc(N(C)C)cc1 | -7.7 | x | x | x
O=C(Nc1c2c(nn1-c1ccccc1)CS(=O)(=O)C2)c1ccc(Br)o1 | -8.9 | x | x | x
O=C(CSc1nnc(CNC(=O)C23CC4CC(CC(C4)C2)C3)n1-c1ccc(F)cc1)Nc1ccccc1 | -5.9 | 4.8 | -0.5 | -3.0
Cc1ccc(CN2C(=O)CSc3ccc(C(=O)NCCN4CCOCC4)cc32)cc1 | 5.4 | -0.2 | 3.6 | 42.8*
CCCCNC(=O)C1c2ccccc2OCC(=O)N1Cc1ccc2c(c1)OCO2 (stereo unspecified) | 19.3* | x | x | x
CCN1CCN(c2cc(C)c3cc(NC(=O)c4cncc(Br)c4)ccc3n2)CC1 | 12.7 | -8.7 | 1.0 | 37.8*
CCn1c(SCC(=O)c2ccccc2)nnc1-c1cccs1 | 31.8* | 0.3 | 1.6 | -19.9
CC(C)c1ccc(NC2CCCN(C(=O)c3cscn3)C2)cc1 (stereo unspecified) | 20.9* | x | 3.5 | -21.3
COc1ccc2c(c1OC)CN1CCc3cc4c(cc3[C@@H]1[C@@H]2O)OCO4 | 28.7* | 0.7 | -24.1 | -17.2
O=C(C[C@H]1CC[C@@H]2[C@H](COC[C@@H](O)CN2Cc2cccc(F)c2)O1)NCC1CCCCC1 | 3.5 | x | x | x
CCOc1cc(C=C2C(=O)c3ccccc3C2=O)ccc1OCC(=O)Nc1ccc(C)cc1 | 119.8 | -1.2 | -36.1* | -2.1
CCN(CC(=O)NCc1cccs1)S(=O)(=O)c1ccccc1Cl | 6.5 | -2.9 | 1.0 | x
C[C@@H]1CN([C@@H](C)CO)C(=O)CCCn2nncc2CO[C@@H]1CN(C)S(=O)(=O)c1cccc(C#N)c1 | 5.1 | x | x | x

Bioassay records from PubChem BioAssay.
